In ChEMBL document CHEMBL1155970, “Synthesis and biological evaluation of quinic acid derivatives as anti-inflammatory agents” (Bioorg Med Chem Lett, 2009):
One block for each compound: values may come before it. Calls of active or inactive are those of the source. The calls are words filed in the database; no cut-off is given here.

Legend:
[1] = tested on: A549; experiment: Inhibition of human NF-kappaB in TNF-alpha-stimulated A549 cells assessed as secreted alkaline phosphatase level at 1 uM after 18 hrs; format: cell-based
Procedure, shortened: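 The A549 NF-κB–SEAP reporter line was given TNF-α (10 ng/mL) plus compound at a single concentration, with dexamethasone as positive control. Supernatant SEAP was read 18 h later by chemiluminescence. Results are expressed as % inhibition relative to TNF-α alone, mean ± standard deviation, n = 3.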

[2] = tested on: Radical scavenging activity; experiment: Antioxidant activity assessed as DPPH radical scavenging activity by UV-visible spectrophotometry; format: functional
Procedure, shortened: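 DPPH stock at 0.625 mM in 50% acetone, stored at 4 °C in the dark; diluted daily to a 0.208 mM working solution. Samples in 50% acetone were mixed 1:1 with working DPPH, giving 0.104 mM DPPH initially. Mixtures were vortexed and read immediately at 515 nm against a 50% acetone blank, and remaining DPPH was calculated.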

[3] = tested on: A549; experiment: Cytotoxicity against human A549 cells after 2 hrs by MTS assay; format: cell-based; details: a549, 18 h, in the assay text read “18 hrs” for “2 hrs”
Procedure, shortened: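 A549SN cells were plated at 1 × 10⁴ per well and held 24 h at 37 °C, then treated in duplicate for 18 h alongside vehicle and medium-only controls. Viability was read by MTS: formazan absorbance at 490 nm after 2 h, with the media-only background subtracted.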

[4] = Inhibition of human NF-kappaB in TNF-alpha-stimulated A549 cells assessed as secreted alkaline phosphatase level after 18 hrs; format: cell-based; details: A549, 18 h
Procedure, shortened: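 Type II-like A549 cells stably carrying an NF-κB response element–SEAP reporter were plated overnight at 6 × 10⁴ cells/well. They were then stimulated with human recombinant TNF-α (10 ng/mL) together with compound. After 18 h, supernatant SEAP was measured by chemiluminescence and normalized to lysate total protein (BCA). IC50 came from dose–response curves, n = 3 separate experiments.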

Structure (SMILES): NCCNC(=O)[C@]1(O)C[C@@H](O)[C@@H](O)[C@H](O)C1
- Activity [1]: Active

Structure (SMILES): O=C(O)[C@]1(O)C[C@@H](O)[C@@H](O)[C@H](O)C1 [QUINIC ACID]
- Activity [2]: inactive
- Activity [3]: Not Active

- IC50 [4]: 2830 nM
Structure (SMILES): CCCNC(=O)[C@]1(O)C[C@@H](O)[C@@H](O)[C@H](O)C1
- Activity [2]: inactive
- Activity [3]: Not Active
- Activity [1]: Active

Structure (SMILES): CC(=O)O[C@@H]1C[C@](OC(C)=O)(C(=O)O)C[C@@H](OC(C)=O)[C@H]1OC(C)=O
- Activity [1]: inactive

Structure (SMILES): CC(C)NC(=O)[C@]1(O)C[C@@H](O)[C@@H](O)[C@H](O)C1
- Activity [1]: Active

Structure (SMILES): O=C(O)/C=C/c1ccc(O)c(O)c1
- Activity [2]: Active

Structure (SMILES): CC(C)(C)OC(=O)NCCNC(=O)[C@]1(O)C[C@@H](O)[C@@H](O)[C@H](O)C1
- Activity [1]: Active

Structure (SMILES): O=C(/C=C/c1ccc(O)c(O)c1)O[C@@H]1C[C@](O)(C(=O)O)C[C@@H](O)[C@H]1O
- Activity [2]: Active

Structure (SMILES): O=C1O[C@H]([C@@H](O)CO)C(O)=C1O
- Activity [2]: Active
